pIC50: −log10 of the molar value. Activity calls are given as the source filed them. The rule behind the calls is not given here.
Legend:
[1] = system: RAW264.7; assay: Antiinflammatory activity in mouse RAW264.7 cells assessed as inhibition of LPS-induced COX-2 mRNA expression at 60 uM after 2 to 12 hrs by qRT-PCR method; type: functional, cell-based
Procedure, shortened: (§1)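 RAW 264.7 stimulated with LPS 10 ng/mL with or without 60 μM for 2, 4, 6 and 12 h. Total RNA (1 μg) reverse-transcribed with MuLV RT and random primer; SYBR green real-time qPCR with gene-specific primers, triplicate Ct normalized to β-actin. Mean ± SD, three independent experiments.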

[2] = system: Rattus norvegicus; assay: Antiinflammatory activity in Sprague-Dawley rat assessed as inhibition of croton oil-induced ear edema at 15 mg/kg, ip administered 1 hr before croton oil challenge measured after 3 hrs post challenge relative to control; type: functional
Procedure, shortened: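 Male SD rats given compound i.p. (5, 10 or 15 mg/kg) 1 h before topical croton oil (5% in 100 μL acetone) on the inner right ear; the left ear received acetone alone. After 3 h, rats were killed and 6 mm ear punches were taken and measured for thickness. Inhibition calculated relative to the croton-oil-only group; seven rats per group.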

[3] = system: Rattus norvegicus; assay: Antiinflammatory activity in Sprague-Dawley rat assessed as reduction in carrageenan induced paw edema at 5 mg/kg, ip administered 1 hr before carrageenan challenge measured at 3 hrs post challenge relative to control; type: functional
Procedure, shortened: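 SD rats given compound i.p. (5, 10 or 15 mg/kg) 1 h before subplantar injection of 1% carrageenan in saline (0.1 mL) into the right hind paw. Paw volume measured by plethysmometer at 1, 3 and 5 h. Edema compared with the carrageenan-only group; seven rats per group.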

[4] = system: RAW264.7; assay: Antiinflammatory activity in mouse RAW264.7 cells assessed as inhibition of LPS-induced TNF-alpha mRNA expression at 60 uM after 2 to 12 hrs by qRT-PCR method; type: functional, cell-based; procedure, shortened: as §1
[5] = system: RAW264.7; assay: Inhibition of LPS-induced JNK phosphorylation in mouse RAW264.7 cells at 15 to 60 uM preincubated for 1 hr followed by LPS challenge for 30 mins by Western blot analysis; type: cell-based
Procedure, shortened: (§2)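 RAW 264.7 pretreated 1 h at 15, 30 or 60 μM, then LPS 10 ng/mL for 30 min. Lysates Western-blotted for p-p38, p38, p-JNK, JNK, p-ERK, ERK with β-actin control; ECL, densitometry. Three independent experiments.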

[6] = system: Rattus norvegicus; assay: Antiinflammatory activity in Sprague-Dawley rat assessed as inhibition of croton oil-induced inflammatory cell infiltration at 10 mg/kg, ip administered 1 hr before croton oil challenge measured after 3 hrs by hematoxylin and eosin staining based assay; type: functional, organism-based
Procedure, shortened: (§3)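 SD male rats dosed i.p. (10 mg/kg) 1 h before topical croton oil (5% in acetone) on inner right ear; left ear got acetone only. At 3 h rats sacrificed, 6 mm ear punches taken, fixed in 4% paraformaldehyde overnight, paraffin-embedded, H&E-stained for edema and inflammatory cell infiltrate; seven animals per group.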

[7] = system: Mus musculus; assay: Inhibition of LPS-induced COX-2 mRNA expression in C57BL/6 mouse liver at 10 mg/kg, ip pretreated for 1 hr followed by LPS challenge for 6 hrs by qRT-PCR method; type: functional, organism-based
Procedure, shortened: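 Male C57BL/6 mice given 10 mg/kg i.p. or vehicle 1 h before LPS (Salmonella enterica, 25 mg/kg i.p.); liver collected 6 h after LPS, frozen at −80 °C. Liver mRNA by SYBR qRT-PCR normalized to β-actin; protein by Western blot for p-STAT1 (Y701, S727). Eight mice per group; mean ± SD.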

[8] = target: T1, Signal transducer and activator of transcription 1 (Mus musculus) (UniProt P42225); assay: Inhibition of LPS-induced STAT1 phosphorylation at S727 in C57BL/6 mouse peritoneal macrophages at 15 to 60 uM preincubated for 1 hr followed by LPS challenge for 30 mins by Western blot analysis
T1 sequence (whole entry): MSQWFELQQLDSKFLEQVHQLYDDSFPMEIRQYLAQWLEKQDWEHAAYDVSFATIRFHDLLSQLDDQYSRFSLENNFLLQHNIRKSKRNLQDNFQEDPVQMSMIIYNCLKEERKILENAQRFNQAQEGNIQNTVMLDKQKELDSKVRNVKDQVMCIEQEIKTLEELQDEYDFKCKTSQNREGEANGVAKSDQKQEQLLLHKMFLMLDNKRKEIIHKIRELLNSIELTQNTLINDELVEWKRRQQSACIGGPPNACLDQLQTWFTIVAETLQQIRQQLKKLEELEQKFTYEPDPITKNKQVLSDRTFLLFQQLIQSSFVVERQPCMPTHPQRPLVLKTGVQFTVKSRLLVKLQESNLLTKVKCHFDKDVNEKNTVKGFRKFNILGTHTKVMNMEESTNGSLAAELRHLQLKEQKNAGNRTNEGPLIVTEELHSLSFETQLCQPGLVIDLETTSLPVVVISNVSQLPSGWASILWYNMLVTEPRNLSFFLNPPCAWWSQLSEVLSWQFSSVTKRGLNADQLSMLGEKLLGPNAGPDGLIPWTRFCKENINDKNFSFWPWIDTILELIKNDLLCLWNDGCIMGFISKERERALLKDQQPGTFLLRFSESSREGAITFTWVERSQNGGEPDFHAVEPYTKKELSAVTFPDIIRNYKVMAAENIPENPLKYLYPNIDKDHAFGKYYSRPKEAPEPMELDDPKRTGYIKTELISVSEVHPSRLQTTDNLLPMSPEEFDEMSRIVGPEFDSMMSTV
Procedure, shortened: (§4)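 Thioglycolate-elicited C57BL/6 peritoneal macrophages pretreated 1 h at 15, 30 or 60 μM, then LPS 10 μg/mL: 120 min for p-STAT1 Y701, 30 min for p-STAT1 S727, 60 min for p-STAT3 Y705. Western blot with phospho-specific and total STAT antibodies, β-actin control; three independent experiments.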

[9] = target: Signal transducer and activator of transcription 3 (Mus musculus) (UniProt P42227); assay: Inhibition of LPS-induced STAT3 phosphorylation at Y705 in C57BL/6 mouse peritoneal macrophages at 15 to 60 uM preincubated for 1 hr followed by LPS challenge for 60 mins by Western blot analysis; procedure, shortened: as §4
Chain of Signal transducer and activator of transcription 3 (Mus musculus) (P42227 whole entry): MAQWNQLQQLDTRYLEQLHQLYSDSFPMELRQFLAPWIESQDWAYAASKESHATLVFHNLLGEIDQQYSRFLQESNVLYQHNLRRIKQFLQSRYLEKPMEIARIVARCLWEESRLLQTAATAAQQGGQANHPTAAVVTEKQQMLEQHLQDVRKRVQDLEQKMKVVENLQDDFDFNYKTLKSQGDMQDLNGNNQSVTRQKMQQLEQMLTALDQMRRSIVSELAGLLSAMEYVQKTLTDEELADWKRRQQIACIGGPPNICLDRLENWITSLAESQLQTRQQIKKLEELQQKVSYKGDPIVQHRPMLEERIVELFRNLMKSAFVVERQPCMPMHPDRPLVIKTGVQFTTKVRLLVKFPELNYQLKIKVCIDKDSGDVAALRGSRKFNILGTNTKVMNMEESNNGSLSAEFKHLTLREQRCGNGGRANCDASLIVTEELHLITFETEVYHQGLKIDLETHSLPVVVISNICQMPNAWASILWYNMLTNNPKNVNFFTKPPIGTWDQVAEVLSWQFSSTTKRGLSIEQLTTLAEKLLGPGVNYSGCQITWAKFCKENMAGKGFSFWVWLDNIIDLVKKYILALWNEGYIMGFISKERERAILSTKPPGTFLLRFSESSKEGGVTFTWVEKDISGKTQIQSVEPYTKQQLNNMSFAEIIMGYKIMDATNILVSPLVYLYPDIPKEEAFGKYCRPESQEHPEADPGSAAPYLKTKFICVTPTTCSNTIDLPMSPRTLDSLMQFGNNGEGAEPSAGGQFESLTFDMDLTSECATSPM

[10] = system: RAW264.7; assay: Cytotoxicity against mouse RAW264.7 cells assessed as decrease in cell viability after 24 hrs by MTT assay; type: cell-based; settings: RAW264.7, 24 h
Procedure, shortened: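 RAW 264.7 cells seeded at 1 × 10^5 cells/mL in DMEM with 10% FBS and incubated overnight. Exposed to compound (0−400 μM) for 24 h, with or without LPS. MTT added for 4 h at 37 °C, formazan dissolved in DMSO, absorbance read at 540 nm; IC50 derived.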

[11] = system: Rattus norvegicus; assay: Antiinflammatory activity in Sprague-Dawley rat assessed as inhibition of croton oil-induced ear edema at 10 mg/kg, ip administered 1 hr before croton oil challenge measured after 3 hrs by hematoxylin and eosin staining based assay; type: functional, organism-based; procedure, shortened: as §3
[12] = target: Mitogen-activated protein kinase 1 and 3 (ERK2 and ERK1) (Mus musculus) (UniProt P63085+Q63844); assay: Inhibition of LPS-induced ERK1/2 phosphorylation in mouse RAW264.7 cells at 15 to 60 uM preincubated for 1 hr followed by LPS challenge for 30 mins by Western blot analysis; type: cell-based; procedure, shortened: as §2
Chain of Mitogen-activated protein kinase 1 and 3 (ERK2 and ERK1) (Mus musculus) (P63085 whole entry, looked up): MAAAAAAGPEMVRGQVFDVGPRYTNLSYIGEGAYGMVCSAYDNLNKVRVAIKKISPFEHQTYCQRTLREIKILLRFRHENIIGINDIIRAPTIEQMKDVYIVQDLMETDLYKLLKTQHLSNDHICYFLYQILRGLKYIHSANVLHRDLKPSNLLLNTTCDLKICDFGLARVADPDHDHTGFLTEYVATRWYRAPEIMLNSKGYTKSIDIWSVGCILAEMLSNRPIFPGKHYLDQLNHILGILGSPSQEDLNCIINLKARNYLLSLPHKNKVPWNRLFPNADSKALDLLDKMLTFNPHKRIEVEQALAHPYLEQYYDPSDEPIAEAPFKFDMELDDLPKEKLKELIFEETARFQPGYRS
Chain of Mitogen-activated protein kinase 1 and 3 (ERK2 and ERK1) (Mus musculus) (Q63844 whole entry, looked up): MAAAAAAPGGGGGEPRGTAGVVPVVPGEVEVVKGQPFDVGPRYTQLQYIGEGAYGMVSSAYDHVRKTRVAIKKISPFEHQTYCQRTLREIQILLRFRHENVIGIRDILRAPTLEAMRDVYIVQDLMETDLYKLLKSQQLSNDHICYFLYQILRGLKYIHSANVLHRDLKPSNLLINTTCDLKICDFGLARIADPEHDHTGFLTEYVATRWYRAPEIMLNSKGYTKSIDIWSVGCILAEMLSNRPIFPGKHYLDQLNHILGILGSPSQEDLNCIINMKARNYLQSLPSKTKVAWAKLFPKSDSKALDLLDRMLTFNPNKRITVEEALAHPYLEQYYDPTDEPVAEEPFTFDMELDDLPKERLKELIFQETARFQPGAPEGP

## Cc1cc(=O)c2c(O)c([C@@H]3O[C@H](CO)[C@@H](O)[C@H](O)[C@H]3O)c(O)cc2o1 [BIFLORIN]
[1]
  inhibition: Active
[2]
  inhibition in vivo at 15 mg/kg: 74.7%
[3]
  inhibition in vivo at 5 mg/kg: 26%
[4]
  inhibition: Active
[5]
  inhibition: inactive
[6]
  inhibition: Active
[7]
  inhibition: Active
[8]
  inhibition: Active
[9]
  inhibition: Active
[10]
  pIC50: 3.85
[11]
  inhibition: Active
[12]
  inhibition: inactive
